The target of series [1] is T1, Amine oxidase [flavin-containing] B (Homo sapiens, UniProt P27338).
T1 sequence (P27338 whole entry): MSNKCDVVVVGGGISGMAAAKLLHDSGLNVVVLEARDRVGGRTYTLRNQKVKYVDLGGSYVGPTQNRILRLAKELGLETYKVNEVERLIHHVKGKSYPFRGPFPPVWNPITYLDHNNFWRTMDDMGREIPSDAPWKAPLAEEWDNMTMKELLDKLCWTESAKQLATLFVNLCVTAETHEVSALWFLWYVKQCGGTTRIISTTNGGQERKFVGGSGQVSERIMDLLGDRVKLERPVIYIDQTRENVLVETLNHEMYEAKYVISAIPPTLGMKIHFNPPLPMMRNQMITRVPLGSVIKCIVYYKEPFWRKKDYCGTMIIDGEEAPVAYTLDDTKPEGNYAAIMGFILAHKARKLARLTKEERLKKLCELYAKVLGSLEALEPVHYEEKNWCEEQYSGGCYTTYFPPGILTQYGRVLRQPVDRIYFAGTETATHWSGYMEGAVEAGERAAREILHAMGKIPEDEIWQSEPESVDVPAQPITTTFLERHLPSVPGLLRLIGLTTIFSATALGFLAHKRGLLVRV
The experiment in a line: Inhibition of recombinant human MAO-B expressed in baculovirus infected BTI insect cells assessed as reduction in formation of 4-quinolinol at 25 uM using kynuramine as substrate preincubated with substrate for 10 mins followed by enzyme addition and measured after 20 mins by fluorescence based microplate reader assay relative to control.

Series [2] has as its target T1, Amine oxidase [flavin-containing] B. Put plainly: Inhibition of recombinant human MAO-B expressed in baculovirus infected BTI insect cells assessed as reduction in formation of 4-quinolinol using kynuramine as substrate preincubated with substrate for 10 mins followed by enzyme addition and measured after 20 mins by fluorescence based microplate reader assay.
Series [3] has as its system SH-SY5Y. The experiment in a line: Neuroprotective activity against H2O2-induced cytotoxicity in human SH-SY5Y cells assessed as increase in cell viability at 10 uM measured after 24 hrs by MTT assay relative to H2O2-treated control. Type of series: functional. The method, boiled down:
(§1)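 SH-SY5Y cells were seeded at 5.0 × 10⁴ cells/well and given 24 h attachment. Compound (DMSO final <0.5%) and H₂O₂ (final 500 μM) were added together in serum-free E-MEM/F12 and left 24 h at 37 °C, 5% CO₂. Viability was by MTT (5 mg/mL, 24 h, absorbance 595 nm). Luteolin was the positive control. Mean ± SD, n = 3; one-way ANOVA with Dunnett's test against H₂O₂ alone.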

The subject of series [4] is SH-SY5Y. The experiment in a line: Neuroprotective activity against H2O2-induced cytotoxicity in human SH-SY5Y cells assessed as increase in cell viability measured after 24 hrs by MTT assay. Type of series: functional, cell-based. The method, boiled down: as §1
On the technique in general: Tetrazolium assays rely on reduction of a dye to a coloured formazan, in cell work by metabolically active cells.

For series [5], the system named is SH-SY5Y. The experiment in a line: Cytotoxicity against human SH-SY5Y cells assessed as effect on cell viability at 10 uM measured after 24 hrs by MTT assay. In kind it is cell-based. The essentials:
(§2)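 SH-SY5Y cells (ECACC) were seeded at 5.0 × 10⁴ cells/well and grown 24 h in E-MEM/F12 with 0.3% FBS. Compound in DMSO (final <0.5%) was added in serum-free medium without H₂O₂ and incubated 24 h at 37 °C, 5% CO₂. Viability was read by MTT (5 mg/mL, 24 h, A595). Mean ± SD, n = 3.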

The target of series [6] is T1, Amine oxidase [flavin-containing] B. Put plainly: Mixed inhibition of recombinant human MAO-B expressed in baculovirus infected BTI insect cells at 0.32 to 2.6 uM by Lineweaver-Burk plot analysis.
The target is the same in series [7]. The experiment in a line: Tight-binding competitive inhibition of recombinant human MAO-B expressed in baculovirus infected BTI insect cells at varying substrate concentration and IC50 of compound by tight-binding inhibition based assay. The essentials: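 For recombinant human MAO-B with kynuramine as substrate (fluorescent 4-quinolinol read-out), IC50 values were determined at different substrate concentrations and then plotted against substrate concentration to assess tight-binding competitive inhibition.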

The target is the same in series [8]. Put plainly: Mixed inhibition of recombinant human MAO-B expressed in baculovirus infected BTI insect cells at 0.7 to 2.8 uM by Lineweaver-Burk plot analysis.
Series [9] in a line: Solubility of compound at >=25 uM. Type of series: physicochemical.
Series [10] can be described thus: Cytotoxicity against human SH-SY5Y cells assessed as cell viability at 5 uM measured after 24 hrs by MTT assay relative to control. In kind it is cell-based. The note with it: read-out: Activity. The essentials:
as §2

A short description of series [11]: Cytotoxicity against human SH-SY5Y cells assessed as cell viability at 10 uM measured after 24 hrs by MTT assay relative to control. Type of series: cell-based. Particulars: read-out: Activity; call rule not given here. The method, boiled down: as §2

Molecules are shown by their SMILES.

Broadly, the inhibition is the drop in the measured response relative to a control, in per cent. The IC50 is the concentration that inhibits the measured activity by half.

Turning to `CC(C)=CCc1c(C)cc(O)cc1O`, the inhibition at 25 µM in [1] came out at 4.2%.
As to `CC(C)=CCC/C(C)=C/CC1=C(C)C(=O)C(O)=C(O)C1=O`, the IC50 in series [2] (read-out: IC50) was 1.4 µM. For the same compound, in [1], the inhibition at 25 µM amounted to 92.2%.
Regarding `CC(C)=CCc1c(C)cc(O)c(O)c1O`, in series [1], the inhibition at 25 µM is 32.7%.
Regarding `CC(C)=CCC/C(C)=C/Cc1c(O)cc(O)c(C=O)c1C`, the half-maximal inhibitory concentration (IC50) in series [2] (read-out: IC50) was 19.7 µM. In series [1], the inhibition at 25 µM worked out at 77.4%.
For `COc1c(C)c(C/C=C(\C)CC/C=C(\C)CCC=C(C)C)c(OC)c(OC)c1OC`, the inhibition at 25 µM in series [1] is 15.2%.
`CC(C)=CCC/C(C)=C/CC/C(C)=C/Cc1c(C)cc(O)c(O)c1O`: the half-inhibitory concentration (IC50) in series [2] (read-out: IC50) amounted to 1.3 µM. Further, the inhibition at 25 µM in series [1] stood at 97.8%. Moreover, the Activity with SH-SY5Y [3] was over 20%; in the series with SH-SY5Y [4], “Dose-dependent effect”; in the series with SH-SY5Y [5], “Non-Toxic”. Further, the “inhibition (INH)” value in [6] and in series [7] was “Active” in each case.
In the case of `CC(C)=CCc1c(O)cc(O)c(C=O)c1C`, the inhibition at 25 µM in series [1] came to 36.3%.
Take `COc1cc(C)c(CC=C(C)C)c(OC)c1OC`: the inhibition at 25 µM in series [1] was 18.6%.
As to `CC(C)=CCC/C(C)=C/Cc1c(C)cc(O)cc1O`, the inhibition at 25 µM in [1] worked out at 30.7%.
Regarding `COc1cc(C)c(C/C=C(\C)CCC=C(C)C)c(OC)c1OC`, in [1], the inhibition at 25 µM came out at 5.9%.
Regarding `CC(C)=CCc1c(C)c(C=O)c(O)c(CC=C(C)C)c1O`, the IC50 in series [2] (read-out: IC50) was 5.5 µM. For the same compound, the inhibition at 25 µM in series [1] is 84.7%.
Take `COc1c(C)c(CC=C(C)C)c(OC)c(OC)c1OC`: in [1], the inhibition at 25 µM was 7.2%.
`COc1cc(C)c(C/C=C(\C)CC/C=C(\C)CCC=C(C)C)c(OC)c1`: the inhibition at 25 µM in [1] is 10.8%.
As for `CC(C)=CCC/C(C)=C/CC/C(C)=C/CC1=C(C)C(=O)C(O)=C(O)C1=O`, the concentration for half-maximal inhibition (IC50) in [2] (read-out: IC50) was 1.3 µM. The inhibition at 25 µM in series [1] was determined as 93.1%. The Activity is over 20% in the series on SH-SY5Y [3], “Dose-dependent effect” in the series on SH-SY5Y [4] and “Non-Toxic” in the series with SH-SY5Y [5]. Further, the “inhibition (INH)” value in [8] and in [7] was “Active” each time.
Regarding `CC(C)=CCC/C(C)=C/Cc1c(C)c(C=O)c(O)c(C/C=C(\C)CCC=C(C)C)c1O`, in [2], the 50% inhibitory concentration (IC50) entry is “Nd(Insoluble)”. Further, the inhibition at 25 µM in series [1] was found to be 48.1%. Besides, the solubility result in [9] is on record as “Insoluble”.
For `CC(C)=CCC/C(C)=C/CC/C(C)=C/Cc1c(O)cc(O)c(C(=O)O)c1C`, the IC50 in [2] (read-out: IC50) turned out to be 26.5 µM. Moreover, the inhibition at 25 µM in series [1] is 49.2%.
Turning to `CC(C)=CCC/C(C)=C/CC/C(C)=C/Cc1c(C)c(C=O)c(O)c(C/C=C(\C)CC/C=C(\C)CCC=C(C)C)c1O`, the half-inhibitory concentration (IC50) result in series [2] is “Nd(Insoluble)”. For the same compound, in series [1], the inhibition at 25 µM came out at 48.8%. Also, the solubility result in series [9] is listed as “Insoluble”.
Turning to `COc1c(C)c(C/C=C(\C)CCC=C(C)C)c(OC)c(OC)c1OC`, in series [1], the inhibition at 25 µM is 38%.
For `CC(C)=CCC/C(C)=C/CC/C(C)=C/Cc1c(C)cc(O)cc1O`, the IC50 in series [2] (read-out: IC50) turned out to be 9.2 µM. In addition, in series [1], the inhibition at 25 µM came out at 96.4%. Further, in series [10], the viability at 24 h, 5 µM was 63%. In series [11], the viability at 24 h, 10 µM amounted to 60%.
As to `CC(C)=CCC/C(C)=C/Cc1c(C)cc(O)c(O)c1O`, the IC50 in [2] (read-out: IC50) was found to be 10.5 µM. Further, the inhibition at 25 µM in series [1] was determined as 88.7%.
Turning to `CC(C)=CCC1=C(C)C(=O)C(O)=C(O)C1=O`, the inhibition at 25 µM in series [1] came to 38.3%.
`COc1cc(C)c(C/C=C(\C)CC/C=C(\C)CCC=C(C)C)c(OC)c1OC`: the inhibition at 25 µM in [1] came to 34.9%.
Consider `CC(C)=CCC/C(C)=C/CC/C(C)=C/Cc1c(O)cc(O)c(C=O)c1C`, for which, in series [2] (read-out: IC50), the IC50 was 2.3 µM. Further, the inhibition at 25 µM in [1] turned out to be 91.2%. In addition, the Activity in the series with SH-SY5Y [3] was over 20%; in the series on SH-SY5Y [4] it was “Dose-dependent effect”; in the series with SH-SY5Y [5], “Non-Toxic”.
Take `CC(C)=CCc1c(O)cc(O)c(C(=O)O)c1C`: in [1], the inhibition at 25 µM is 16.3%.
With `COc1cc(C)c(CC=C(C)C)c(OC)c1`, the inhibition at 25 µM in series [1] came out at 5.4%.
Turning to `CC(C)=CCC/C(C)=C/Cc1c(O)cc(O)c(C(=O)O)c1C`, in series [1], the inhibition at 25 µM is 31.2%.

Values taken from ChEMBL document CHEMBL4609977, “Synthesis of natural product-like polyprenylated phenols and quinones: Evaluation of their neuroprotective activities” (Bioorg Med Chem, 2020).
